≈ marks a conversion by molar mass, not a printed value.
How the values were obtained:
Format in all cases: functional
[1] = tested on: Bacillus subtilis; assay: Antibacterial activity against Bacillus subtilis ATCC 6633 after 24 hrs by serial dilution method; conditions: ATCC 6633, 24 h
In short: (§1)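 Broth microdilution in Mueller–Hinton broth, run only for compounds giving zones >14 mm in the disk test. DMF stocks were diluted twofold from 500 to 3.125, and about 10⁶ CFU/mL bacteria were added per well. Sealed plates were kept at 37 °C for 24 h in a humid chamber. MIC was taken as the lowest concentration without visible turbidity.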

[2] = tested on: Bacillus thuringiensis; assay: Antibacterial activity against Bacillus thuringiensis ATCC 6051 after 24 hrs by serial dilution method; conditions: ATCC 6051, 24 h; in short: as §1
[3] = tested on: Escherichia coli; assay: Antibacterial activity against Escherichia coli ATCC 14169 after 24 hrs by serial dilution method; conditions: ATCC 14169, 24 h; in short: as §1
[4] = tested on: Pseudomonas aeruginosa; assay: Antibacterial activity against Pseudomonas aeruginosa ATCC 27853 after 24 hrs by serial dilution method; conditions: ATCC 27853, 24 h; in short: as §1
[5] = tested on: Fusarium oxysporum; assay: Antifungal activity against Fusarium oxysporum ATCC 16417 after 48 hrs by serial dilution method; conditions: ATCC 16417, 48 h
In short: (§2)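 MICs were measured by microdilution in Sabouraud liquid medium, for compounds with disk zones >14 mm. DMF stocks were serially diluted twofold across 500–3.125. Sealed plates were incubated at 37 °C for 48 h in a humid chamber. The lowest concentration with no visible turbidity was recorded as the MIC.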

[6] = tested on: Botrytis fabae; assay: Antifungal activity against Botrytis fabae ATCC 14862 after 48 hrs by serial dilution method; conditions: ATCC 14862, 48 h; in short: as §2
[7] = tested on: Bacillus subtilis; assay: Antibacterial activity against Bacillus subtilis ATCC 6633 at 1 mg/ml after 24 hrs by agar-diffusion method; conditions: ATCC 6633, 24 h, read-out: IZ
In short: (§3)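 Agar disk diffusion on nutrient agar seeded with about 10⁶ CFU/mL of the test bacterium. Filter-paper disks were impregnated with compound in DMF at 1 mg/mL, two disks per plate, in triplicate. DMF alone served as control. Plates were incubated at 37 °C for 24 h, and the mean inhibition-zone diameter was recorded in mm.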

[8] = tested on: Bacillus thuringiensis; assay: Antibacterial activity against Bacillus thuringiensis ATCC 6051 at 1 mg/ml after 24 hrs by agar-diffusion method; conditions: ATCC 6051, 24 h, read-out: IZ; in short: as §3
[9] = tested on: Escherichia coli; assay: Antibacterial activity against Escherichia coli ATCC 14169 at 1 mg/ml after 24 hrs by agar-diffusion method; conditions: ATCC 14169, 24 h, read-out: IZ; in short: as §3
[10] = tested on: Pseudomonas aeruginosa; assay: Antibacterial activity against Pseudomonas aeruginosa ATCC 27853 at 1 mg/ml after 24 hrs by agar-diffusion method; conditions: ATCC 27853, 24 h, read-out: IZ; in short: as §3
[11] = tested on: Fusarium oxysporum; assay: Antifungal activity against Fusarium oxysporum ATCC 16417 at 1 mg/ml after 48 hrs by agar-diffusion method; conditions: ATCC 16417, 48 h, read-out: IZ
In short: (§4)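 Fungi were seeded at 10⁴ CFU/mL onto nutrient agar plates. Filter-paper disks carried compound dissolved in DMF at 1 mg/mL, two disks per plate, in triplicate, with a DMF-only control. After 48 h incubation at 37 °C, the average diameter of the growth-inhibition zone was read in mm.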

[12] = tested on: Botrytis fabae; assay: Antifungal activity against Botrytis fabae ATCC 14862 at 1 mg/ml after 48 hrs by agar-diffusion method; conditions: ATCC 14862, 48 h, read-out: IZ; in short: as §4
[13] = tested on: Bacillus subtilis; assay: Antibacterial activity against Bacillus subtilis ATCC 6633 after 24 hrs by serial dilution method relative to chloramphenicol
[14] = tested on: Bacillus thuringiensis; assay: Antibacterial activity against Bacillus thuringiensis ATCC 6051 after 24 hrs by serial dilution method relative to chloramphenicol
[15] = tested on: Bacillus subtilis; assay: Antibacterial activity against Bacillus subtilis ATCC 6633 after 24 hrs by serial dilution method relative to cephalothin

Structure (SMILES) | MIC [1] [µg/mL] | MIC [2] [µg/mL] | MIC [3] [µg/mL] | MIC [4] [µg/mL] | MIC [5] [µg/mL] | MIC [6] [µg/mL] | zone of inhibition at 1000 µg/mL [7] [mm] | zone of inhibition at 1000 µg/mL [8] [mm] | zone of inhibition at 1000 µg/mL [9] [mm] | zone of inhibition at 1000 µg/mL [10] [mm] | zone of inhibition at 1000 µg/mL [11] [mm] | zone of inhibition at 1000 µg/mL [12] [mm] | Activity [13] [%] | Activity [14] [%] | Activity [15] [%]
C[C@@H]1C[C@@H]([C@H](O)CC2CC(=O)NC(=O)C2)C(=O)[C@@H](C)C1 [CYCLOHEXIMIDE] |  |  |  |  | 3.12 (≈ 11.1 µM) | 3.12 (≈ 11.1 µM) |  |  |  |  | 43 | 42 |  |  | 
Cc1nn(-c2ccccc2)c2c1/C(=N/c1ccccn1)CO2 | 25 (≈ 86.1 µM) | 25 (≈ 86.1 µM) | 6.25 (≈ 21.5 µM) | 6.25 (≈ 21.5 µM) | 100 (≈ 344 µM) | 50 (≈ 172 µM) | 26 | 25 | 38 | 15 | 16 | 20 |  |  | 
O=C(N[C@H](CO)[C@H](O)c1ccc([N+](=O)[O-])cc1)C(Cl)Cl [CHLORAMPHENICOL] | 3.12 (≈ 9.67 µM) | 3.12 (≈ 9.67 µM) | 6.25 (≈ 19.3 µM) | 6.25 (≈ 19.3 µM) |  |  | 42 | 44 | 37 | 38 |  |  |  |  | 
Cc1nn(-c2ccccc2)c2c1/C(=N/c1nc3ccccc3[nH]1)CO2 | 3.12 (≈ 9.49 µM) | 6.25 (≈ 19 µM) | 50 (≈ 152 µM) | 50 (≈ 152 µM) | 6.25 (≈ 19 µM) | 6.25 (≈ 19 µM) | 44 | 37 | 19 | 20 | 14 | 37 |  |  | 
Cc1nn(-c2ccccc2)c2c1/C(=N/c1nnc[nH]1)CO2 | 6.25 (≈ 22.3 µM) | 6.25 (≈ 22.3 µM) | 100 (≈ 357 µM) | 100 (≈ 357 µM) | 100 (≈ 357 µM) | 50 (≈ 178 µM) | 38 | 38 | 15 | 16 | 15 | 19 |  |  | 
Cc1[nH]n(-c2ccccc2)c(=O)c1-c1cc2c(=O)oc3ccccc3c2o1 | 12.5 (≈ 34.9 µM) | 100 (≈ 279 µM) | 6.25 (≈ 17.4 µM) | 6.25 (≈ 17.4 µM) | 6.25 (≈ 17.4 µM) | 6.25 (≈ 17.4 µM) | 33 | 15 | 15 | 38 | 37 | 37 | 25 |  | 50
Cc1nn(-c2ccccc2)c2c1/C(=N/c1cnccn1)CO2 | 12.5 (≈ 42.9 µM) | 100 (≈ 343 µM) | 50 (≈ 172 µM) | 100 (≈ 343 µM) | 12.5 (≈ 42.9 µM) | 100 (≈ 343 µM) | 32 | 15 | 20 | 16 | 31 | 16 | 25 |  | 50
CC(=O)OCC1=C(C(=O)O)N2C(=O)[C@@H](NC(=O)Cc3cccs3)[C@H]2SC1 [CEPHALOTHIN] | 6.25 (≈ 15.8 µM) | 6.25 (≈ 15.8 µM) | 6.25 (≈ 15.8 µM) | 6.25 (≈ 15.8 µM) |  |  | 36 | 37 | 38 | 37 |  |  |  |  | 

Continued, in another order:

MIC [1] [µg/mL] | MIC [2] [µg/mL] | MIC [3] [µg/mL] | MIC [4] [µg/mL] | MIC [5] [µg/mL] | MIC [6] [µg/mL] | Structure (SMILES) | zone of inhibition at 1000 µg/mL [7] [mm] | zone of inhibition at 1000 µg/mL [8] [mm] | zone of inhibition at 1000 µg/mL [9] [mm] | zone of inhibition at 1000 µg/mL [10] [mm] | zone of inhibition at 1000 µg/mL [11] [mm] | zone of inhibition at 1000 µg/mL [12] [mm] | Activity [13] [%] | Activity [14] [%] | Activity [15] [%]
6.25 (≈ 19.6 µM) | 6.25 (≈ 19.6 µM) | 100 (≈ 314 µM) | 12.5 (≈ 39.3 µM) | 25 (≈ 78.5 µM) | 50 (≈ 157 µM) | Cc1[nH]n(-c2ccccc2)c(=O)c1C(=O)c1cc2ccccc2o1 | 38 | 37 | 15 | 33 | 26 | 19 | 50 | 50 | 
100 (≈ 311 µM) | 100 (≈ 311 µM) | 100 (≈ 311 µM) | 100 (≈ 311 µM) | 100 (≈ 311 µM) | 50 (≈ 156 µM) | Cc1[nH]n(-c2ccccc2)c(=O)c1C1=Nc2ccccc2SC1 | 15 | 15 | 15 | 16 | 15 | 19 |  |  | 
12.5 (≈ 41.5 µM) | 6.25 (≈ 20.7 µM) | 100 (≈ 332 µM) | 50 (≈ 166 µM) | 50 (≈ 166 µM) | 50 (≈ 166 µM) | Cc1[nH]n(-c2ccccc2)c(=O)c1C(=O)CN1CCOCC1 | 32 | 38 | 16 | 20 | 19 | 19 |  |  | 
3.12 (≈ 10.4 µM) | 6.25 (≈ 20.9 µM) | 50 (≈ 167 µM) | 100 (≈ 334 µM) | 100 (≈ 334 µM) | 12.5 (≈ 41.8 µM) | Cc1[nH]n(-c2ccccc2)c(=O)c1C(=O)CN1CCCCC1 | 43 | 38 | 19 | 16 | 14 | 31 |  |  | 
3.12 (≈ 10.5 µM) | 6.25 (≈ 21.1 µM) | 100 (≈ 337 µM) | 50 (≈ 169 µM) | 50 (≈ 169 µM) | 25 (≈ 84.4 µM) | CC(=O)c1cc(-c2c(C)[nH]n(-c3ccccc3)c2=O)oc1C | 42 | 37 | 15 | 18 | 20 | 26 |  |  | 
50 (≈ 164 µM) | 50 (≈ 164 µM) | 50 (≈ 164 µM) | 100 (≈ 328 µM) | 100 (≈ 328 µM) | 100 (≈ 328 µM) | Cc1[nH]n(-c2ccccc2)c(=O)c1C1=Nc2ccccc2OC1 | 20 | 19 | 19 | 15 | 15 | 15 |  |  | 
6.25 (≈ 18.8 µM) | 6.25 (≈ 18.8 µM) | 25 (≈ 75.2 µM) | 50 (≈ 150 µM) | 100 (≈ 301 µM) | 100 (≈ 301 µM) | Cc1[nH]n(-c2ccccc2)c(=O)c1C(=O)c1oc2ccccc2c1C | 37 | 37 | 27 | 19 | 15 | 15 | 50 | 50 | 
50 (≈ 164 µM) | 100 (≈ 329 µM) | 100 (≈ 329 µM) | 50 (≈ 164 µM) | 100 (≈ 329 µM) | 50 (≈ 164 µM) | Cc1[nH]n(-c2ccccc2)c(=O)c1C1=Nc2ccccc2NC1 | 19 | 15 | 15 | 19 | 15 | 20 |  |  | 
